Assay outcomes from PubChem BioAssay.
Apaf1 inhib: inhibitors of human Apaf-1 apoptosome, primary screen, biochemical, DEVD-Rh110 fluorescence, uHTS; Apoptotic protease-activating factor 1 (Homo sapiens), O14727; reconstituted apoptosome caspase-3 activity; inhibition, % at 20 µM; hit rate 0.71% among 330,000; active = inhibition of at least 40% at 20 µM;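 note: plate controls were DMSO wells for no effect and DEVD-CHO caspase inhibitor wells for full effect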
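Medium: Hepes buffer, pH 7.5 / System: biochemical Apaf-1 apoptosome reconstitution / Measured by: Rh110 fluorescence, excitation 480 nm, emission 540 nm / Times: compound with Apaf-1, dATP, procaspase-3 30 min, then 50 min reaction, room temperature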
procasp3 activ: activators of human procaspase-3 D3A mutant, primary screen, biochemical, absorbance, PC-3 D3A mutant, single concentration. activation, % at 8.5 µM. Caspase-3 (Homo sapiens), P42574. hit rate 0.11% among 330,000. recombinant procaspase-3 D3A, Ac-DEVD-pNA absorbance 405 nm;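 active = activation above the mean of all tested compounds plus 3 SD, cut at about 21% in these data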;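 note: 0% = DMSO alone and 100% = DMSO wells spiked with extra 5 µM PC-3 D3A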
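Assay system – Procaspase-3 D3A mutant, all three cleavage aspartates alanine · Controls – DMSO-only low control, 5 µM PC-3 D3A high control · Schedule – 1 h compound preincubation, 2 h substrate hydrolysis at 25 °C · Signal – 405 nm absorbance of p-nitroaniline, reads at 0 and 120 min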
GSTO1 counter: inhibitors of recombinant GSTO1, primary screen, counter-screen for RBBP9 inhibitor project, biochemical, fluorescence polarization | Glutathione S-transferase omega-1 (Homo sapiens), P78417 | activity-based probe fluorescence polarization | inhibition, % at 5.96 µM | hit rate 1.1% among 300,000 | AID 1974, 2009;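 active = inhibition above the campaign mean inhibition plus 3 SD, cut at about 35% in these data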;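 note: 0% = GSTO1-1 with DMSO and 100% = wells lacking GSTO1-1 enzyme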
Target sequence (P78417 whole entry, looked up): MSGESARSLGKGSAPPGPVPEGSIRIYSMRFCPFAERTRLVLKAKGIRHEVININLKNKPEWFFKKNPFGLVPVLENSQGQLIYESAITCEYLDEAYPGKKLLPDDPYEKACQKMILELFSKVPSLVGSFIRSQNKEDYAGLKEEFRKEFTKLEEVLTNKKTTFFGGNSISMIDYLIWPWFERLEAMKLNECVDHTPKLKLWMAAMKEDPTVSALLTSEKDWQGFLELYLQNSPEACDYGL
EBNA-1 inhibitor: EBNA-1 DNA-binding inhibitors, primary screen, biochemical, fluorescence polarization. inhibition, % at 14.8 µM. hit rate 0.34% among 300,000. AID 1950, 2009; in the data active = inhibition above about 28%
ZTA DNA inh: counter-screen for EBNA-1 inhibitors: inhibitors of Epstein-Barr virus ZTA; P03206; ZTA-DNA binding, fluorescence polarization; inhibition, % at 11 µM; hit rate 0.15% among 320,000; AID 2234; in the data active = inhibition above about 33%
procasp7 counter: procaspase-7 activators, primary screen, counter-screen for procaspase-3 activator project, biochemical, absorbance, HTS, human. Caspase-7 (Homo sapiens), P55210. recombinant procaspase-7, Ac-DEVD-pNA absorbance 405 nm; D23A/D198A/D206A triple mutant, cannot self-cleave; scale: DMSO 0, 5 µM enzyme 100. hit rate 0.093% among 330,000. activation, % at 8.5 µM. AID 463210, 2010;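 active = percent activation above the screen-wide mean plus 3 SD, cut at about 25% in these data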
Target sequence (P55210 whole entry D23A/D198A/D206A): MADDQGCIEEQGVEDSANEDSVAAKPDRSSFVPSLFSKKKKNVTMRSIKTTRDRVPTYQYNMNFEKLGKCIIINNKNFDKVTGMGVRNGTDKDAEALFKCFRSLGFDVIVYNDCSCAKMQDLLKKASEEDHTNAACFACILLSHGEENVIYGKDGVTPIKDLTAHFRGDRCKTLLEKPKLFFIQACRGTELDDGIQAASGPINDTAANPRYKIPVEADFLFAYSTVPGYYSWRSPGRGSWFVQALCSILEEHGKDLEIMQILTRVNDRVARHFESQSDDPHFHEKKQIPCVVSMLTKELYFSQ
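Detection: p-Nitroaniline absorbance at 405 nm, read at 0 and 120 min; system: Uncleavable procaspase-7 mutant enzyme; evaluation: % activation from two-timepoint absorbance difference, scaled to controls; times: 1 h enzyme–compound preincubation and 2 h substrate reaction, both 25 °C; buffer or medium: Zinc-free HEPES pH 7.4 with 300 mM NaCl, 0.01% Triton X-100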
GSTO1 confirm: GSTO1 inhibitor hit confirmation, counter-screen for RBBP9 inhibitor project, biochemical, fluorescence polarization, triplicate; shares compounds with GSTO1 counter; recombinant GSTO1, probe fluorescence polarization; inhibition, % at 5.96 µM; hit rate 54% among 2,400; AID 2176, 2009;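 active = inhibition above the primary screen's cutoff, its mean inhibition plus 3 SD, cut at about 35% in these data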;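 note: loss of polarization as inhibitors block binding of rhodamine sulfonate ester activity probe; 0% = GSTO1 with DMSO and 100% = wells lacking GSTO1 enzyme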
GSTO1 ABPP inh: inhibitors of purified human GSTO1, late-stage follow-up, biochemical, gel ABPP, SE-Rh probe, percent inhibition; AID 463110, 2010; recombinant GSTO1, gel ABPP SE-Rh probe fluorescence; hit rate 30% among 130; shares compounds with GSTO1 counter; inhibition, % at 1 µM;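 active = inhibition of the enzyme GSTO1 above about 75%, limit read from the data; inactive = inhibition below that limit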
* = called active by the depositor; x = no result shown. A selection: hits, their analogues and other compounds. The true share with any hit is near 1.8%.

SMILES | Apaf1 inhib | procasp3 activ | GSTO1 counter | EBNA-1 inhibitor | ZTA DNA inh | procasp7 counter | GSTO1 confirm | others
Cc1ccc(-c2nc3ccc(C(=O)O)cc3nc2-c2ccc(C)cc2)cc1 | 31 | 0 | 0 | 4 | -12 | -6 | x
CC(C)n1ncc2c(C(=O)Nc3ccc(S(C)(=O)=O)cc3)cc(C3CC3)nc21 | 10 | 10 | x | x | 11 | 7 | x
O=[N+]([O-])c1ccccc1N(CC1CO1)S(=O)(=O)c1ccccc1 (configuration not stated) | -1 | -3 | 81* | 3 | 9 | -15 | 94* | GSTO1 ABPP inh=12
Cc1ccc(NC(=O)CCNS(=O)(=O)c2ccc3c(c2)CCC(=O)N3)c(Br)c1 | 3 | 3 | -3 | 6 | 7 | 4 | x
O=C(c1cccc(S(=O)(=O)NCc2ccccc2)c1)N1CCN(c2ccccc2)CC1 | 6 | 17 | x | x | x | 10 | x
O=C(NCCCN1CCOCC1)C1CCN(S(=O)(=O)c2cccc(C(F)(F)F)c2)CC1 | 3 | 4 | x | x | -10 | 3 | x
O=C(/C=C/c1cccc2ccccc12)c1ccncc1 | x | 2 | -3 | 10 | 13 | 2 | x
Nc1ccc(N)c(C(=O)O)c1 | 67* | 8 | 57* | -2 | -2 | 0 | 24
COc1ccc(C(=S)N2CCN(c3ccccc3Cl)CC2)cc1OC | 17 | -5 | 0 | -8 | 2 | -8 | x
O=C1c2cc([N+](=O)[O-])cc3cc([N+](=O)[O-])cc(c23)C(=O)N1c1ccccn1 | x | -2 | 42* | 5 | 2 | 7 | 7
COc1ccc(C2=CC3=C(Br)C(=O)C(C)(OC(=O)C4CCCC4)C(=O)C3=CO2)cc1 (configuration not stated) | 7 | -3 | 39* | 17 | 6 | 0 | 25
O=C(CCl)c1cc2c3c(c1)CC(=O)N3CCC2 | 7 | -11 | 52* | 17 | 15 | -10 | 67*
Cc1ccc(NC2=CC(=O)C(=O)c3ccccc32)cc1 | 87* | -2 | 77* | 4 | 5 | -3 | 73*
CC(CCc1ccccc1)NC(=O)COC(=O)c1cc(NS(=O)(=O)c2ccc(Cl)c([N+](=O)[O-])c2)ccc1O (configuration not stated) | 16 | 3 | 43* | -12 | -3 | 12 | 49*
CC(C)n1cnc2c(Nc3ccc(F)c(Cl)c3)nc(NCCO)nc21 | 4 | 7 | -2 | 6 | 3 | 4 | x
CSCCC(NC(=O)c1ccco1)C(=O)N(C)CC(=O)Nc1ccccc1Br (configuration not stated) | 2 | x | x | x | x | x | x
CC(C)=NOc1cc(NC(=O)CCl)cc([N+](=O)[O-])c1 | 10 | 3 | 80* | 1 | -12 | -1 | 100*
O=C1CCN(Cc2ccccc2)CCN1[C@H](COc1ccccc1)c1ccccc1 | 22 | -7 | 83* | -3 | 10 | -3 | 4
NNC(=O)c1cc(O)c(O)c(O)c1 | 1 | -28 | 52* | -22 | -2 | -32 | 8
CN(C)C(=O)CCc1ccc2c3c([nH]c2c1)[C@]1(CCC2CCCC2)[C@@H](C(=O)N2CCOCC2)C[C@H](CC(=O)NCCc2ccccn2)C(=O)N1CC3 | 14 | -4 | x | x | x | 10 | x
O=C(CCl)Nc1ccc(-c2ccccc2)cc1 | -7 | 1 | 76* | 7 | 7 | 9 | 84*
COc1ccccc1NC(=O)Cc1nc(CCl)cs1 | 2 | 0 | 68* | -7 | -2 | 3 | 95* | GSTO1 ABPP inh=49
CCn1c(C)nc2cc(C(=O)NN=Cc3ccc([N+](=O)[O-])cc3)ccc21 | -7 | 11 | x | x | x | 13 | x
C#CCn1cc(Cl)cc(C(=O)Nc2ccccc2)c1=O | 3 | 3 | 4 | -3 | 1 | -6 | x
O=C(Nc1ccc2c(c1)OCO2)NC1(C(F)(F)F)Oc2ccccc2O1 | 4 | -12 | 48* | 2 | 8 | -11 | 3
SMILES | Apaf1 inhib | procasp3 activ | GSTO1 counter | EBNA-1 inhibitor | ZTA DNA inh | procasp7 counter | GSTO1 confirm | others
Cc1cc(O)c(N)c(C)c1Cl | 1 | -16 | 46* | -2 | -14 | -23 | 3
Nc1nc(-c2cccs2)cs1 | -7 | -2 | 67* | 8 | 5 | -11 | 13
O=C(OC1CCc2ccccc2C1=O)c1ccccc1O (configuration not stated) | 15 | 8 | 54* | 1 | 20 | -12 | 48*
COc1ccc(OC)c(/C=C/C(=O)OCC(=O)Nc2nnc(-c3ccccc3)o2)c1 | 1 | -2 | x | x | 6 | 4 | x
COc1cc(/C=C2\C(=O)N(c3ccc(S(N)(=O)=O)cc3)N=C2C)ccc1OC(=O)c1ccco1 | 91* | 4 | 53* | -1 | 4 | 9 | 10
CCN(CC)C(=O)C1c2ccccc2Oc2ccccc21 | -3 | -5 | 44* | 6 | -16 | 2 | 9
Cc1ccc2nc(-c3ccc(SCC(=O)O)nc3)[nH]c2c1 | 1 | -9 | -5 | 1 | -6 | -5 | x
CC(=O)Nc1ccc(C(=O)CN2C(=O)NC3(CCCc4ccccc43)C2=O)c(F)c1 (configuration not stated) | 6 | 2 | x | x | x | -7 | x
O=C1c2ccccc2C(=O)c2c1cccc2N1CCCC1 | x | -5 | 56* | 8 | 8 | -2 | 10
COc1cccc(N2C(=NC(=O)COc3ccccc3)SC3CS(=O)(=O)CC32)c1 (configuration not stated) | -5 | 4 | -1 | -1 | 10 | -1 | x
Cc1cc(C(=O)NNC(=O)c2cccc(Cl)c2)no1 | -9 | -5 | -8 | 2 | 2 | -6 | x
O=C(Nc1ccc(S(=O)(=O)Nc2cnc3ccccc3n2)cc1)c1ccc([N+](=O)[O-])cc1Cl | -7 | -7 | 2 | 6 | -13 | 10 | x
O=[N+]([O-])c1ccc2c(c1N1CCCCC1)=NC1(CCCCC1)[N+]=2[O-] | 13 | -2 | 57* | 9 | -6 | -1 | 6
O=C1CN(C(=O)NCC(=O)N2CCCC2)c2ccccc2N1 | 4 | 6 | -4 | -14 | 0 | 2 | x
